Measurements taken from ChEMBL document CHEMBL1154726, “Exploring the effect of 2,3,4-trimethoxy-phenyl moiety as a component of indolephenstatins” (Eur J Med Chem, 2010).

Assays:
Bos taurus [1] = species on record: Bos taurus; test: Inhibition of calf brain tubulin polymerization at 20 uM after 20 mins
Outline: (§1)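 Single-concentration screen of tubulin assembly using calf brain MTP at 1.0 mg/mL in 0.1 M MES, 1 mM EGTA, 1 mM MgCl2, 1 mM β-ME, 1.5 mM GTP, pH 6.7, 4% DMSO, with a no-ligand control. Samples were preincubated 30 min at 20 °C and 10 min on ice, then warmed from 4 °C to 37 °C.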

HT-29 = test: Cytotoxicity against human HT-29 cells after 72 hrs by XTT assay; type: functional, cell-based; conditions: HT-29, 72 h
A549 = test: Cytotoxicity against human A549 cells after 72 hrs by XTT assay; type: functional, cell-based; conditions: A549, 72 h
HL-60 = test: Cytotoxicity against human HL60 cells after 72 hrs by XTT assay; type: functional, cell-based; conditions: HL-60, 72 h
Outline: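 XTT proliferation assay. Adherent cells were seeded and left 24 h at 37 °C in humidified 5% CO2/95% air to attach. HL-60 cells were seeded at 3 × 10³ cells/well. Cells were exposed to a range of compound concentrations for 72 h under the same atmosphere, then incubated a further 4 h. Formazan was read at 490 nm against a 655 nm reference. IC50 is the concentration giving 50% inhibition of proliferation.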

HeLa = test: Cytotoxicity against human HeLa cells after 72 hrs by XTT assay; type: functional, cell-based
[2] = Inhibition of calf brain tubulin polymerization after 20 mins; set-up: species or system Bos taurus
Outline: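 Microtubule protein was purified from calf brain by two cycles of temperature-dependent assembly/disassembly. Assay mix: 1.0 mg/mL MTP in 0.1 M MES, 1 mM EGTA, 1 mM MgCl2, 1 mM β-ME, 1.5 mM GTP, pH 6.7, 4% DMSO, with a no-ligand control. Samples were preincubated 30 min at 20 °C, chilled 10 min on ice, then assembled by a shift from 4 °C to 37 °C and followed by turbidity. IC50 at 20 min came from exponential fits of TPI% versus concentration, with ≥2 independent experiments on different MTP preparations.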

Bos taurus [3] = species on record: Bos taurus; test: Inhibition of calf brain tubulin polymerization at 30 uM after 20 mins
Outline: as §1, with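 “°C. Percent inhibition of the turbidity increase was taken after 20 min.” for “°C.”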

Bos taurus [4] = species on record: Bos taurus; test: Inhibition of calf brain tubulin polymerization at 40 uM after 20 mins
Outline: as §1, with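 “°C. Percent inhibition of the turbidity increase was taken after 20 min.” for “°C.”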

SMILES | inhibition (Bos taurus [1]) [%] | IC50 (HT-29) [nM] | IC50 (A549) [nM] | IC50 (HL-60) [nM] | IC50 (HeLa) [nM] | IC50 [2] [nM] | inhibition (Bos taurus [3]) [%] | inhibition (Bos taurus [4]) [%]
CCn1ccc2cc(/C(=N/OC(C)=O)c3ccc(OC)c(OC)c3OC)ccc21 | 29 |  |  |  |  |  |  | 
CN/N=C(/c1ccc2c(ccn2C)c1)c1ccc(OC)c(OC)c1OC | -0 | 2000 | > 10000 | 1000 | 1000 |  |  | 
COc1ccc(C(=O)c2cc(OC)c(OC)c(OC)c2)cc1O [PHENSTATIN] | 97 |  |  | 30 |  | 2500 |  | 
COc1ccc(C(=O)c2ccc3c(ccn3C)c2)c(OC)c1OC | 98 | 21 | 510 |  | 17 | 400 |  | 
CCn1ccc2cc(/C(=N\NC)c3ccc(OC)c(OC)c3OC)ccc21 |  | 1200 | 1900 |  | 290 |  | 17 | 
COc1cc(C(=O)c2ccc3c(ccn3C)c2)cc(OC)c1OC |  |  |  |  |  | 6900 |  | 98
CCn1ccc2cc(C(=O)c3ccc(OC)c(OC)c3OC)ccc21 | 47 | 2000 | > 10000 | 5000 | 420 | 5600 |  | 
COc1ccc(/C(=N\NC(C)=O)c2ccc3c(ccn3C)c2)c(OC)c1OC | 22 | 2000 | > 10000 | 2000 | 1000 |  |  | 
COc1ccc(/C=C\c2cc(OC)c(OC)c(OC)c2)cc1O [COMBRETASTATIN A4] |  |  |  |  |  | 3000 |  | 
CCn1ccc2cc(/C(=N/N)c3ccc(OC)c(OC)c3OC)ccc21 | 12 | > 10000 | > 10000 | 2000 |  |  |  | 
COc1ccc(/C(=N\O)c2ccc3c(ccn3C)c2)c(OC)c1OC |  | 270 | 1000 |  | 76 | 9000 | 82 | 
CCn1ccc2cc(C(O)c3ccc(OC)c(OC)c3OC)ccc21 (configuration not stated) | -0 | > 10000 | > 10000 | > 10000 | < 1000 |  |  | 
COc1ccc(C(=O)c2ccc(OC)c(OC)c2OC)cc1O | 19 |  |  |  |  |  |  | 
COc1ccc(/C(=N\N)c2ccc3c(ccn3C)c2)c(OC)c1OC | 25 | 2000 | > 10000 | 2000 | 2000 |  |  | 
CCn1ccc2cc(/C(=N/O)c3ccc(OC)c(OC)c3OC)ccc21 |  | 2000 | > 10000 | 2000 | 2000 | 43100 | 52 | 
CCn1ccc2cc(/C(=N/NC(C)=O)c3ccc(OC)c(OC)c3OC)ccc21 | 5 |  |  |  |  |  |  | 
COc1ccc(C(O)c2ccc3c(ccn3C)c2)c(OC)c1OC (configuration not stated) | 9 |  | > 10000 |  | 2400 |  |  | 
COc1ccc(/C(=N\OC(C)=O)c2ccc3c(ccn3C)c2)c(OC)c1OC |  | 1500 | > 10000 | 580 | 1000 |  | 20 | 
